Here are results for eight compounds from ChEMBL document CHEMBL4616631, “Design, synthesis and evaluation of phthalide alkyl tertiary amine derivatives as promising acetylcholinesterase inhibitors with high potency and selectivity against Alzheimer's disease” (Bioorg Med Chem, 2020).

Activity calls are given as the source filed them. No cut-off for these calls is given here.

The target of data set [1] is Butyrylcholinesterase (BuChE) (Rattus norvegicus, UniProt Q9JKC1). The experiment in a line: Inhibition of BuChE in rat serum at 50 uM using S-butylthiocholine iodide as substrate by Ellman's method relative to control. The class given is cell-free. The settings on record: probe S-butylthiocholine iodide. Summed up:
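Rat serum (25%) as BuChE source, S-butylthiocholine iodide 1 mM, DTNB 0.2%, in 0.1 mM phosphate buffer pH 7.4, 37 °C 15 min (modified Ellman); absorbance change at 405 nm. Three independent experiments, each in triplicate.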

Data set [2] can be described thus: Antioxidant activity assessed as trolox equivalent of AAPH-induced radical scavenging activity at 5 uM preincubated for 15 mins followed by AAPH addition measured every min for 90 mins by ORAC-FL assay. The class given is functional. Summed up:
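ORAC-FL in 75 mM phosphate buffer, pH 7.4. Sample at 5 µM was preincubated with fluorescein (150 nM final) for 15 min at 37 °C, then AAPH was added (12 mM final). Fluorescence (ex 485/em 535 nm) was read every minute for 90 min. […] Triplicate, at least three independent assays.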

Data set [3] deals with Amyloid-beta precursor protein (Homo sapiens) (UniProt P05067). The experiment in a line: Inhibition of HFIP-pretreated self-induced amyloid beta (1 to 42) (unknown origin) aggregation at 25 uM measured after 24 hrs by ThT fluorescence assay relative to control. The method in brief: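 Aβ1-42 was pretreated in HFIP for 24 h at room temperature, dried, and dissolved in DMSO to a 200 µM stock. Aβ (25 µM) was incubated with compound (25 µM) at 37 °C for 24 h. ThT was added at 5 µM in glycine-NaOH, pH 8.5. Fluorescence ex 446/em 490 nm, background-subtracted; inhibition = (1−IFi/IFc)×100. Triplicate.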

For data set [4], the target named is Acetylcholinesterase (Electrophorus electricus) (UniProt O42275). Description: Inhibition of Electrophorus electricus AChE at 50 uM using […] as substrate incubated for 15 mins by Ellman's method relative to control. Summed up:
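Eel AChE (0.05 U/mL final) with acetylthiocholine iodide 1 mM and DTNB 0.2% in […] pH 8.0, 37 °C 15 min (modified Ellman); absorbance at 412 nm. Three independent experiments, each in triplicate.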
In general terms: Ellman's reagent forms a yellow product with free thiols.

A further data set deals with Acetylcholinesterase (Electrophorus electricus, UniProt O42275). Description: Inhibition of Electrophorus electricus AChE using […] as substrate incubated for 15 mins by Ellman's method.
The target in data set [5] is T1, Amine oxidase [flavin-containing] A (Homo sapiens, UniProt P21397).
T1 sequence (P21397 whole entry): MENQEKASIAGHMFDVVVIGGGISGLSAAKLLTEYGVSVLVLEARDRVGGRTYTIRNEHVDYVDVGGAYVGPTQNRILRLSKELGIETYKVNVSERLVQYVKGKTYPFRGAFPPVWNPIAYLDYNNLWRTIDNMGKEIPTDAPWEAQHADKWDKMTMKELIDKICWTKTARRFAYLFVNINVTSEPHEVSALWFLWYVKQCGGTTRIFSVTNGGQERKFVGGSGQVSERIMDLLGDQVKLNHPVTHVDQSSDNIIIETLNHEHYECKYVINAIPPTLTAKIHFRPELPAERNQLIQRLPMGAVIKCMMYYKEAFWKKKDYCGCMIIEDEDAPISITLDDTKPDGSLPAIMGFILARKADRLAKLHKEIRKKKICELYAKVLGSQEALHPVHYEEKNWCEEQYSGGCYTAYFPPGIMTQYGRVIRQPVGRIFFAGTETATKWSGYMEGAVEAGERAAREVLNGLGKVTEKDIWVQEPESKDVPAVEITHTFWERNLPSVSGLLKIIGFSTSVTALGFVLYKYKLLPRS
Description: Inhibition of recombinant human MAO-A expressed in baculovirus infected BTI insect cells at 10 uM using kynuramine as substrate measured after 30 mins by fluorescence based assay relative to control. The settings on record: 0.5 h. Summed up: (§1)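 Recombinant human MAO-A or MAO-B (7.5 µg/mL) in 100 mM potassium phosphate, pH 7.4, with 20.2 mM KCl and DMSO below 4%. Kynuramine was 45 µM for MAO-A and 30 µM for MAO-B. Incubation 30 min at 37 °C, stopped with NaOH and water, then centrifuged. Supernatant fluorescence ex 310/em 400 nm. Triplicate.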

For data set [6], the target named is T2, Amine oxidase [flavin-containing] B (Homo sapiens, UniProt P27338).
T2 sequence (P27338 whole entry): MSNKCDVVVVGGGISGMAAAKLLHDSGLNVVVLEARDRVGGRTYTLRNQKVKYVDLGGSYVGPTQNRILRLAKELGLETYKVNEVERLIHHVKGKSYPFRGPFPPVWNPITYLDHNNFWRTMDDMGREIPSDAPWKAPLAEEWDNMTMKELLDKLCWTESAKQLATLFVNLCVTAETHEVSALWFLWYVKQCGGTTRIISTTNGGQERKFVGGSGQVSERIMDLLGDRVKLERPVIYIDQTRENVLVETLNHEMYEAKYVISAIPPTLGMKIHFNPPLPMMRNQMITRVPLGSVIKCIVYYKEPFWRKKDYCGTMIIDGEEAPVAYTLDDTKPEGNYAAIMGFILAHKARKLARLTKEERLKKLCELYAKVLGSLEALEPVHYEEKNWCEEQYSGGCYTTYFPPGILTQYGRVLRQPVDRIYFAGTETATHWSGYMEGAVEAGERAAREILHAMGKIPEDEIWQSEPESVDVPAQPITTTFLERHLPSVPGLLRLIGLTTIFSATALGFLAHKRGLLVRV
Description: Inhibition of recombinant human MAO-B expressed in baculovirus infected BTI insect cells at 10 uM using kynuramine as substrate measured after 30 mins by fluorescence based assay relative to control. The settings on record: 0.5 h. The method in brief: as §1

Data set [7] can be described thus: Permeability of the compound at 100 ug/ml measured after 18 hrs by PAMPA assay. It is filed as ADME. The conditions noted are these: read-out: permeability. Summed up:
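PAMPA-BBB. Filter coated with porcine brain lipid in dodecane. Compound (DMSO stock 5 mg/mL) was diluted to 100 µg/mL in PBS/EtOH (70:30) in the donor well, with PBS/EtOH in the acceptor. Left 18 h at 25 °C. Acceptor concentration read at ten wavelengths in four wells. Three independent runs, validated with 11 reference drugs.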
Background: PAMPA measures passive passage across an artificial lipid membrane.

In data set [8] the test system is Mus musculus. Description: Antialzheimer activity in scopolamine-induced Kunming mouse model of memory impairment assessed as increase in latency time at 5 mg/kg/day, ig for 7 days followed by training trial at 1 hr post dose on day 6 and subsequent scopolamine challenge at 30 mins post training trial and measured post last dose by step-down passive avoidance test. The class given is functional, organism-based. The method in brief: (§2)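 Kunming mice, 18-22 g, male and female in half, 8 per group. Dosed i.g. once daily for 7 days, vehicle 0.5% CMC-Na. Day-6 training came 1 h after dosing: a 50 V, 5 s foot shock on stepping down from the platform, in a 5 min trial. Scopolamine 2.0 mg/kg i.p. followed 30 min later; control mice got none. Step-down latency and number of shocks were counted over 5 min in the test trial 24 h after training. Mean ± SEM.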

For data set [9], the system named is Mus musculus. Description: Antialzheimer activity in scopolamine-induced Kunming mouse model of memory impairment assessed as decrease in number of electric shock at 5 mg/kg/day, ig for 7 days followed by training trial at 1 hr post dose on day 6 and subsequent scopolamine challenge at 30 mins post training trial and measured post last dose by step-down passive avoidance test. It is filed as functional, organism-based. Summed up:
as §2

Sequence of Amyloid-beta precursor protein (Homo sapiens) (P05067 whole entry): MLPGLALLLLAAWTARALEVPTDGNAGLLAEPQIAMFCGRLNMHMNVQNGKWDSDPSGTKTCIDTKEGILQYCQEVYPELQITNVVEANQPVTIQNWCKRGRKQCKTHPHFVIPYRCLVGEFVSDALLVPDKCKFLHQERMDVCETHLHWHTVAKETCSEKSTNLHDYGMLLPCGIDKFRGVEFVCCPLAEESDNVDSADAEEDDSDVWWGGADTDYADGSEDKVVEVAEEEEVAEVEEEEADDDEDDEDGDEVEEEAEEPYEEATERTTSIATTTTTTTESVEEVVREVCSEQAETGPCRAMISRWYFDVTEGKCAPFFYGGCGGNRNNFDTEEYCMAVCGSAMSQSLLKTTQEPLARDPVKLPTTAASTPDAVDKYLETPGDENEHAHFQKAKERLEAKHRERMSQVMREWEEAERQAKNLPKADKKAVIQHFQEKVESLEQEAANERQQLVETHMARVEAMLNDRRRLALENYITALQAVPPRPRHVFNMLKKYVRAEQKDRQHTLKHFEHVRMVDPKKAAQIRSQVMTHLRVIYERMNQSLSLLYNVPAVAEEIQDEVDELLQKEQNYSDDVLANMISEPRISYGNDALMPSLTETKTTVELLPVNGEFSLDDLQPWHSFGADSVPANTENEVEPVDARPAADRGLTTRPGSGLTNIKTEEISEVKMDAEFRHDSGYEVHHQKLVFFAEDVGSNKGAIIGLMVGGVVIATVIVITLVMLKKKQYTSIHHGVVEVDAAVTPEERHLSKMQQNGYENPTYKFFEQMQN
Sequence of Acetylcholinesterase (O42275 whole entry): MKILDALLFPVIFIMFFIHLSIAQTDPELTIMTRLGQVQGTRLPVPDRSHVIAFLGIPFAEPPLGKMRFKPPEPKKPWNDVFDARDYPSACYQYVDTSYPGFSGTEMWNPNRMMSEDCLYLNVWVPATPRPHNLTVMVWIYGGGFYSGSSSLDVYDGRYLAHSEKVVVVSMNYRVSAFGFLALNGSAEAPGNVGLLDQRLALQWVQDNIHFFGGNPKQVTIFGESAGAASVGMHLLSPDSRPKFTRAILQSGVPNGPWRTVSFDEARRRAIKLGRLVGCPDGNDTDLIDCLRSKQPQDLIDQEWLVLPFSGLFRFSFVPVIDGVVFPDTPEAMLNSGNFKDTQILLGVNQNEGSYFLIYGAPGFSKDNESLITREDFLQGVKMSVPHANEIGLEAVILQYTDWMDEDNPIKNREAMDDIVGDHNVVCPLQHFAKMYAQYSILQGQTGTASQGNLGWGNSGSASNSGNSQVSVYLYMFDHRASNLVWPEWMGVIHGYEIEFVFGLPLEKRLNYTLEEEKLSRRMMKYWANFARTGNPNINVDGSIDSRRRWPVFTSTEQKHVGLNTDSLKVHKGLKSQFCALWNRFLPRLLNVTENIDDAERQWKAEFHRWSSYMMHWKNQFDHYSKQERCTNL
Sequence of Butyrylcholinesterase (BuChE) (Q9JKC1 whole entry): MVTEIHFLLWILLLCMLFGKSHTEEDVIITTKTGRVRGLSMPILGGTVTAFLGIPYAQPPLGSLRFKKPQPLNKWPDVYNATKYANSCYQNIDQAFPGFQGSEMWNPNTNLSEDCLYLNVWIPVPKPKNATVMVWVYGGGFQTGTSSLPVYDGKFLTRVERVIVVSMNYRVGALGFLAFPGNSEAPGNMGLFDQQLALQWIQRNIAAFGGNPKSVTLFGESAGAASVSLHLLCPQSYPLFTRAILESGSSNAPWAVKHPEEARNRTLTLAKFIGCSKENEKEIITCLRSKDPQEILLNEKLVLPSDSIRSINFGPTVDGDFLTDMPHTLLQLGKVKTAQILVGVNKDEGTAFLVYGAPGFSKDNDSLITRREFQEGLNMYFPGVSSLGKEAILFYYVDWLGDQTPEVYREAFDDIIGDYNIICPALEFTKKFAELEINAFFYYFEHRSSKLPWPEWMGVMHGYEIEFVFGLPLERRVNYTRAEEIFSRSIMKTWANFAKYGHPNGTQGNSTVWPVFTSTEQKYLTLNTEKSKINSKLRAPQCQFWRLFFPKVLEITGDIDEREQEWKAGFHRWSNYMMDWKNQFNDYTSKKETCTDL
Sequence of Acetylcholinesterase (Electrophorus electricus) (O42275 24-633 limits assumed): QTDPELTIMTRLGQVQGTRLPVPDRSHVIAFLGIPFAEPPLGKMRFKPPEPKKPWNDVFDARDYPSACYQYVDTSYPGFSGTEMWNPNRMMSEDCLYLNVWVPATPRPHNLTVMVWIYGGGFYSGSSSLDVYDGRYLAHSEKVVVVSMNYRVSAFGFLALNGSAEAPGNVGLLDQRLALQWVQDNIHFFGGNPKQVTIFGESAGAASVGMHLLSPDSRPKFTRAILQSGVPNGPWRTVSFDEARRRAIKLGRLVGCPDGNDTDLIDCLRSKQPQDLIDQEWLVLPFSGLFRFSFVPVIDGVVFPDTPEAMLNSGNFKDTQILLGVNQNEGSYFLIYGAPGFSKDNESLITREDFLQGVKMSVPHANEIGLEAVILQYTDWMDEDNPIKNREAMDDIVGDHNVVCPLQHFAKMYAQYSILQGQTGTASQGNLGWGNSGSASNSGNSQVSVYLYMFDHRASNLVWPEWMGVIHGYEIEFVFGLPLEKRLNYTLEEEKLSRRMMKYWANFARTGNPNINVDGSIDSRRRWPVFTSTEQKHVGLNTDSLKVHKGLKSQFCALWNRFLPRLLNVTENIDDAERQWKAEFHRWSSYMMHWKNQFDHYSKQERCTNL

The inhibition is how much of the control response was suppressed. On to `CCCCC1OC(=O)c2ccccc21` (racemic) [RAC-3-N-BUTYLPHTHALIDE], for which testing at 50 µM in data set [1] gave an inhibition of 2.67%. Moreover, in data set [2], the Activity came out at 0.21 µMequiv/µM. Moreover, the inhibition in [3] and in data set [4] was < 5% each time.

Broadly, the IC50 is the concentration that inhibits the measured activity by half. High values mean weaker potency in that assay, low ones greater potency in that assay. At Acetylcholinesterase, `COc1cc2c(cc1OC)C(CCCCCCN(C)Cc1ccccc1)OC2=O` (centres undefined) had an IC50 of 160 nM. In data set [1], at 50 µM the inhibition was 13.9%. Also, the Activity in data set [2] turned out to be 0.25 µMequiv/µM. Moreover, the inhibition in data set [3] amounted to 13%. The inhibition at 10 µM in [5] was 7.88%; in [6], 16.3%. In addition, in data set [7], the Papp at 18 h, 100 ug/ml worked out at 13.6 ×10⁻⁶ cm/s.

The compound `COc1cc2c(cc1OC)/C(=C\CCCCCN(C)Cc1ccccc1)OC2=O` yielded an IC50 against Acetylcholinesterase of 4.84 nM. The compound also yielded an inhibition at 50 µM in data set [1] of 17.6%. Moreover, the Activity in data set [2] amounted to 0.43 µMequiv/µM. Besides, the inhibition in data set [3] came to 12.4%. In addition, the inhibition at 10 µM in data set [5] was determined as 22.3%; in data set [6] it was 5.66%. Also, the Papp at 18 h, 100 ug/ml in [7] was 10.3 ×10⁻⁶ cm/s.

On to `COc1cc2c(cc1OC)C(=O)C(CC1CCN(Cc3ccccc3)CC1)C2` (centres undefined), for which the outcome in the data set with Mus musculus [8] and in the data set on Mus musculus [9] was inactive.

Consider `COc1ccccc1CN(C)CCCCC1OC(=O)c2cc(OC)c(OC)cc21` (centres undefined), for which, at Acetylcholinesterase, the 50% inhibitory concentration (IC50) worked out at 490 nM. Also, in data set [1], 50 µM produced 21.7% inhibition. Further, the Activity in data set [2] stood at 0.27 µMequiv/µM. Further, the inhibition in data set [3] worked out at 14.4%. Moreover, the inhibition at 10 µM in data set [5] came out at 0.25%; in data set [6], 5.7%.

The compound `COc1cc2c(cc1OC)/C(=C/CCCN(C)Cc1ccccc1)OC2=O` returned an IC50 against Acetylcholinesterase of 340 nM. Further, in data set [1], the inhibition at 50 µM amounted to 12.2%. The Activity in data set [2] was 0.32 µMequiv/µM. Also, the inhibition in data set [3] worked out at 11.7%. In addition, the inhibition at 10 µM in data set [5] stood at 10.9%; in [6], 11.9%.

In turn, `CCN(CCC/C=C1/OC(=O)c2cc(OC)c(OC)cc21)Cc1ccccc1` displayed a concentration for half-maximal inhibition (IC50) against Acetylcholinesterase of 1400 nM. Besides, in data set [1], at 50 µM the inhibition was 11%. The Activity in data set [2] was 0.52 µMequiv/µM. Besides, the inhibition in data set [3] was 30.3%. Besides, the inhibition at 10 µM in data set [5] came out at 12.6%; in data set [6] it was 15.8%.

`COc1cc2c(cc1OC)/C(=C/CCCN1CCCCC1)OC2=O` showed an IC50 against Acetylcholinesterase of 4560 nM. In [1], this compound had an inhibition at 50 µM of 21.9%. For the same compound, the Activity in data set [2] was 0.28 µMequiv/µM. Moreover, the inhibition in data set [3] came to 4.9%. The values for the inhibition at 10 µM in data set [5] and in data set [6] were 1.95% and 32.3%, respectively.
